Series [1] in a line: folding enthalpy; higher = less favourable; fluorescence melt of hairpins on a sequencing array, two-state fit. As to conditions: sodium 0.088 M. The essentials:
(§1)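 Folding enthalpy and melting temperature come from bootstrapped two-state fits to Cy3 fluorescence of library hairpins carrying annealed Cy3 and quencher oligos on a sequenced MiSeq flow cell. Imaging was done in 50 mM Na-HEPES pH 8.0, 25 mM NaCl, stepping by 2.5 °C up to 60 °C, and signals were normalised to pre-quench Cy3 and to control constructs. Results of four replicates were combined by inverse variance, and fitted temperatures were raised by 9.35 °C to match UV melts.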

The nature of series [2]: melting temperature; fluorescence melt of hairpins on a sequencing array, two-state fit, raised by 9.35 °C to match UV melts. Particulars: sodium 0.088 M. The essentials: as §1

As to GATCAAGTGATTGATC ((((((....)))))), in series [1], the folding enthalpy was -32.2 kcal/mol. For the same sequence, the Tm in series [2] worked out at 47.3 °C.
Turning to GATCAAGTGCTTGATC ((((((....)))))), the folding enthalpy in series [1] is -41.2 kcal/mol. The Tm in series [2] was determined as 47.2 °C.
For GATCAAGTTGTTGATC ((((((....)))))), in series [1], the folding enthalpy was -36.6 kcal/mol. In addition, in series [2], the Tm is 45.1 °C.
As for GATCAATAATTGATC ((((((...)))))), in series [1], the folding enthalpy was -23.8 kcal/mol. Moreover, the Tm in series [2] stood at 40.3 °C.
For GATCAATACCTTGATC ((((((....)))))), in that order: -34 kcal/mol and 46.5 °C.
Take GATCAATACTTGATC ((((((...)))))): in series [1], the folding enthalpy was -30.4 kcal/mol. Moreover, the Tm in series [2] is 42 °C.
For GATCAATAGTTTGATC ((((((....)))))), in that order: -30.6 kcal/mol and 42.7 °C.
Taken in the same sequence, the figures for GATCAATATCTTGATC ((((((....)))))) were -30.6 kcal/mol and 42.6 °C.
For GATCAATCACTTGATC ((((((....)))))), in that order: -29.9 kcal/mol and 43.2 °C.
Consider GATCAATCCATTGATC ((((((....)))))), for which the folding enthalpy in series [1] was -42.6 kcal/mol. The Tm in series [2] worked out at 49.7 °C.
Take GATCAATCGGTTGATC ((((((....)))))): the folding enthalpy in series [1] is -42 kcal/mol. The Tm in series [2] was found to be 44.4 °C.
Taken in the same sequence, the figures for GATCAATCTCTTGATC ((((((....)))))) were -30.1 kcal/mol and 43.2 °C.
Taken in the same sequence, the figures for GATCAATGCATTGATC ((((((....)))))) were -65.6 kcal/mol and 52.3 °C.
For the sequence GATCAATTACTTGATC ((((((....)))))), the folding enthalpy in series [1] is -31.4 kcal/mol. In addition, the Tm in series [2] worked out at 44 °C.
On to GATCAATTATTGATC ((((((...)))))), for which the folding enthalpy in series [1] was -29.3 kcal/mol. Also, the Tm in series [2] stood at 43.8 °C.
As for GATCAATTCTTTGATC ((((((....)))))), in series [1], the folding enthalpy was -35.9 kcal/mol. In addition, the Tm in series [2] was 47.8 °C.
Taken in the same sequence, the figures for GATCAATTTTTTGATC ((((((....)))))) were -35.1 kcal/mol and 47.3 °C.
For GATCACAAACGTGATC ((((((....)))))), in that order: -33.2 kcal/mol and 55.6 °C.
With GATCACAAAGGTGATC ((((((....)))))), the folding enthalpy in series [1] is -32.8 kcal/mol. Also, in series [2], the Tm stood at 53.6 °C.
For GATCACAAATGTGATC ((((((....)))))), in that order: -33.4 kcal/mol and 55.5 °C.
With GATCACAACGTGATC ((((((...)))))), the folding enthalpy in series [1] was -34.4 kcal/mol. The Tm in series [2] amounted to 61.3 °C.
Taken in the same sequence, the figures for GATCACAAGCGTGATC ((((((....)))))) were -37.6 kcal/mol and 56.6 °C.
For GATCACAATAGTGATC ((((((....)))))), in series [1], the folding enthalpy is -38.3 kcal/mol. Moreover, in series [2], the Tm was 60.8 °C.
For GATCACAATGGTGATC ((((((....)))))), in series [1], the folding enthalpy is -35.1 kcal/mol. For the same sequence, in series [2], the Tm is 55.3 °C.
Taken in the same sequence, the figures for GATCACACAGTGATC ((((((...)))))) were -38.1 kcal/mol and 58.8 °C.
Taken in the same sequence, the figures for GATCACACCAGTGATC ((((((....)))))) were -38.6 kcal/mol and 59 °C.
For GATCACACCGGTGATC ((((((....)))))), in that order: -39.3 kcal/mol and 57.3 °C.
For the sequence GATCACACGAGTGATC ((((((....)))))), the folding enthalpy in series [1] was -43.6 kcal/mol. Besides, the Tm in series [2] worked out at 56.4 °C.
In the case of GATCACACGCGTGATC ((((((....)))))), the folding enthalpy in series [1] is -38.6 kcal/mol. Besides, the Tm in series [2] was 58.5 °C.
Taken in the same sequence, the figures for GATCACACGGGTGATC ((((((....)))))) were -35.5 kcal/mol and 57.1 °C.
For GATCACACTCGTGATC ((((((....)))))), in that order: -40.6 kcal/mol and 57.4 °C.
On to GATCACAGCAGTGATC ((((((....)))))), for which the folding enthalpy in series [1] is -40.3 kcal/mol. Further, in series [2], the Tm worked out at 59.5 °C.
For the sequence GATCACAGCTGTGATC ((((((....)))))), the folding enthalpy in series [1] is -41.9 kcal/mol. In series [2], the Tm was 59 °C.
For GATCACATAAGTGATC ((((((....)))))), in that order: -39.3 kcal/mol and 58.9 °C.
For GATCACATGGGTGATC ((((((....)))))), in that order: -45.1 kcal/mol and 56.4 °C.
On to GATCACATGGTGATC ((((((...)))))), for which, in series [1], the folding enthalpy is -37 kcal/mol. The Tm in series [2] turned out to be 61.1 °C.
Taken in the same sequence, the figures for GATCACATGTGTGATC ((((((....)))))) were -43.2 kcal/mol and 57.2 °C.
Take GATCACATTAGTGATC ((((((....)))))): the folding enthalpy in series [1] was -45 kcal/mol. For the same sequence, the Tm in series [2] was found to be 59.2 °C.
Taken in the same sequence, the figures for GATCACCACGTGATC ((((((...)))))) were -38.5 kcal/mol and 58.9 °C.
Taken in the same sequence, the figures for GATCACCCAGTGATC ((((((...)))))) were -38.1 kcal/mol and 57.2 °C.
Taken in the same sequence, the figures for GATCACCCCTGTGATC ((((((....)))))) were -47.6 kcal/mol and 55.6 °C.
In the case of GATCACCCGAGTGATC ((((((....)))))), the folding enthalpy in series [1] was -41.3 kcal/mol. Also, in series [2], the Tm turned out to be 57 °C.
As for GATCACCCGCGTGATC ((((((....)))))), in series [1], the folding enthalpy is -48.3 kcal/mol. In addition, in series [2], the Tm is 54.5 °C.
Consider GATCACCCTTGTGATC ((((((....)))))), for which the folding enthalpy in series [1] was -43.7 kcal/mol. The Tm in series [2] was 54.9 °C.
Taken in the same sequence, the figures for GATCACCGAGGTGATC ((((((....)))))) were -46.8 kcal/mol and 63.5 °C.
For the sequence GATCACCGCAGTGATC ((((((....)))))), in series [1], the folding enthalpy is -40 kcal/mol. Besides, in series [2], the Tm stood at 59 °C.
Taken in the same sequence, the figures for GATCACCTCAGTGATC ((((((....)))))) were -42.3 kcal/mol and 59.6 °C.
For the sequence GATCACGAAAGTGAGATC ((((((....)))..))), the folding enthalpy in series [1] is -17 kcal/mol. Also, in series [2], the Tm was 48.5 °C.
With GATCACGAAAGTGATATC ((((((....)))..))), the folding enthalpy in series [1] was -17.3 kcal/mol. The Tm in series [2] came to 50.5 °C.
Take GATCACGAAAGTGTTATC ((((((....)))..))): the folding enthalpy in series [1] was -9.57 kcal/mol. Also, the Tm in series [2] was determined as 28.4 °C.
For the sequence GATCACGAGCGTGATC ((((((....)))))), the folding enthalpy in series [1] was -39.5 kcal/mol. In addition, the Tm in series [2] stood at 59.1 °C.
Taken in the same sequence, the figures for GATCACGAGTGTGATC ((((((....)))))) were -37.7 kcal/mol and 56.3 °C.
For GATCACGATCGTGATC ((((((....)))))), in that order: -47.4 kcal/mol and 59.6 °C.
Taken in the same sequence, the figures for GATCACGCGAGTGATC ((((((....)))))) were -33.8 kcal/mol and 68.8 °C.
As for GATCACGCGGGTGATC ((((((....)))))), the folding enthalpy in series [1] was -32 kcal/mol. The Tm in series [2] was found to be 57.1 °C.
Turning to GATCACGCTGGTGATC ((((((....)))))), in series [1], the folding enthalpy was -42.5 kcal/mol. In series [2], the Tm is 58.2 °C.
As for GATCACGGAAACGCGATC ((((.((....)).)))), the folding enthalpy in series [1] was -34.3 kcal/mol. Further, the Tm in series [2] worked out at 48.2 °C.
Taken in the same sequence, the figures for GATCACGGAAACGTGGTC ((.((((....)))).)) were -38.7 kcal/mol and 53.8 °C.
Take GATCACGGAAGTGATC ((((((....)))))): the folding enthalpy in series [1] was -29.3 kcal/mol. For the same sequence, the Tm in series [2] is 68.9 °C.
As for GATCACGGTCGTGATC ((((((....)))))), the folding enthalpy in series [1] was -39.6 kcal/mol. Besides, in series [2], the Tm was 60.7 °C.
For GATCACGTCCGTGATC ((((((....)))))), in that order: -41.6 kcal/mol and 61.1 °C.
Taken in the same sequence, the figures for GATCACTAAGTGATC ((((((...)))))) were -33.9 kcal/mol and 55.2 °C.
Taken in the same sequence, the figures for GATCACTAATGTGATC ((((((....)))))) were -35.2 kcal/mol and 55.1 °C.
For the sequence GATCACTAGAGTGATC ((((((....)))))), the folding enthalpy in series [1] was -40.8 kcal/mol. In addition, the Tm in series [2] is 56.4 °C.
Regarding GATCACTCACGTGATC ((((((....)))))), the folding enthalpy in series [1] was -41.5 kcal/mol. Further, in series [2], the Tm came out at 55.8 °C.
For GATCACTCAGGTGATC ((((((....)))))), in that order: -37 kcal/mol and 57.4 °C.
Consider GATCACTCCAGTGATC ((((((....)))))), for which the folding enthalpy in series [1] is -30.5 kcal/mol. The Tm in series [2] was determined as 58.4 °C.
Taken in the same sequence, the figures for GATCACTCCCGTGATC ((((((....)))))) were -47.2 kcal/mol and 55.8 °C.
Consider GATCACTCTAGTGATC ((((((....)))))), for which the folding enthalpy in series [1] was -40.4 kcal/mol. Moreover, in series [2], the Tm came out at 59.9 °C.
For GATCACTCTCGTGATC ((((((....)))))), in that order: -41.8 kcal/mol and 55.7 °C.
For GATCACTCTGGTGATC ((((((....)))))), in that order: -39.8 kcal/mol and 58.8 °C.
Consider GATCACTGCCGTGATC ((((((....)))))), for which the folding enthalpy in series [1] is -44.5 kcal/mol. The Tm in series [2] came to 55.9 °C.
For GATCACTGGAGTGATC ((((((....)))))), in that order: -48.7 kcal/mol and 55.7 °C.
As for GATCACTGGTGTGATC ((((((....)))))), the folding enthalpy in series [1] was -36.7 kcal/mol. The Tm in series [2] was 58 °C.
For GATCACTTATGTGATC ((((((....)))))), in that order: -37.5 kcal/mol and 56.7 °C.
As to GATCACTTCCGTGATC ((((((....)))))), the folding enthalpy in series [1] is -35.8 kcal/mol. In series [2], the Tm was found to be 56.5 °C.

(Values after the array DNA melting data of Ke et al. (doi:10.1101/2024.01.08.574731).)
